From ChEMBL document CHEMBL1147441, “A new series of potent oxindole inhibitors of CDK2” (Bioorg Med Chem Lett, 2004)

How the values were obtained:
SW480 [1] = assay: Percent inhibition of SW480 cell growth in sub G0 phase at 0 nm concentration in FACS cell cycle after 4 hr of treatment; assay type: functional, Homo sapiens
In short: (§1)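 SW480 cells were exposed to compound for 4, 16 or 24 h. Cells were fixed in 70% ethanol, pelleted for 1 min at 3000g at 25 °C and washed once in PBS. They were then treated with ribonuclease for 15 min at 37 °C and stained with propidium iodide for 30 min at room temperature. Flow cytometry gave the % of cells in G0-G1, S, G2-M and subG0, and the G2/G1 ratio.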

SW480 [2] = assay: Percent inhibition of SW480 cell growth in S phase at 0 nm concentration in FACS cell cycle after 16 hr of treatment; assay type: functional, Homo sapiens; in short: as §1
SW480 [3] = assay: Percent inhibition of SW480 cell growth in G0-G1 phase at 270 nm concentration in FACS cell cycle after 24 hr of treatment; assay type: functional, Homo sapiens; in short: as §1
SW480 [4] = assay: Percent inhibition of SW480 cell growth in G0-G1 phase at 0 nm concentration in FACS cell cycle after 16 hr of treatment; assay type: functional, Homo sapiens; in short: as §1
SW480 [5] = assay: Percent inhibition of SW480 cell growth in G0-G1 phase at 0 nm concentration in FACS cell cycle after 24 hr of treatment; assay type: functional, Homo sapiens; in short: as §1
SW480 [6] = assay: Percent inhibition of SW480 cell growth in G0-G1 phase at 92 nm concentration in FACS cell cycle after 24 hr of treatment; assay type: functional, Homo sapiens; in short: as §1
SW480 [7] = assay: In vitro inhibition of SW480 (human colon cancer) cell proliferation.; assay type: functional, cell-based
In short: (§2)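 MTT-based proliferation assay run on tumour cells. IC50 values were taken from a single experiment.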

SW480 [8] = assay: Percent inhibition of SW480 cell growth in S phase at 270 nm concentration in FACS cell cycle after 24 hr of treatment; assay type: functional, Homo sapiens; in short: as §1
[9] = Inhibition ratio of G2 and G1 phase cellular fractions of SW480 cells treated with compound at 270 nM concentration at 24 h; assay type: functional; in short: as §1
SW480 [10] = assay: Percent inhibition of SW480 cell growth in sub G0 phase at 0 nm concentration in FACS cell cycle after 24 hr of treatment; assay type: functional, Homo sapiens; in short: as §1
SW480 [11] = assay: Percent inhibition of SW480 cell growth in S phase at 92 nm concentration in FACS cell cycle after 4 hr of treatment; assay type: functional, Homo sapiens; in short: as §1
[12] = Inhibition ratio of G2 and G1 phase cellular fractions of SW480 cells treated with compound at 270 nM concentration at 4 h; assay type: functional; in short: as §1
SW480 [13] = assay: Percent inhibition of SW480 cell growth in G0-G1 phase at 270 nm concentration in FACS cell cycle after 4 hr of treatment; assay type: functional, Homo sapiens; in short: as §1
SW480 [14] = assay: Percent inhibition of SW480 cell growth in G2-M phase at 92 nm concentration in FACS cell cycle after 4 hr of treatment; assay type: functional, Homo sapiens; in short: as §1
SW480 [15] = assay: Percent inhibition of SW480 cell growth in G0-G1 phase at 92 nm concentration in FACS cell cycle after 16 hr of treatment; assay type: functional, Homo sapiens; in short: as §1
SW480 [16] = assay: Percent inhibition of SW480 cell growth in G2-M phase at 270 nm concentration in FACS cell cycle after 4 hr of treatment; assay type: functional, Homo sapiens; in short: as §1
SW480 [17] = assay: Percent inhibition of SW480 cell growth in G0-G1 phase at 270 nm concentration in FACS cell cycle after 16 hr of treatment; assay type: functional, Homo sapiens; in short: as §1
SW480 [18] = assay: Percent inhibition of SW480 cell growth in sub G0 phase at 92 nm concentration in FACS cell cycle after 24 hr of treatment; assay type: functional, Homo sapiens; in short: as §1
SW480 [19] = assay: Percent inhibition of SW480 cell growth in G0-G1 phase at 92 nm concentration in FACS cell cycle after 4 hr of treatment; assay type: functional, Homo sapiens; in short: as §1
[20] = Inhibition ratio of G2 and G1 phase cellular fractions of SW480 cells treated with compound at 92 nM concentration at 16 h; assay type: functional; in short: as §1
SW480 [21] = assay: Percent inhibition of SW480 cell growth in G2-M phase at 270 nm concentration in FACS cell cycle after 16 hr of treatment; assay type: functional, Homo sapiens; in short: as §1
SW480 [22] = assay: Percent inhibition of SW480 cell growth in G2-M phase at 0 nm concentration in FACS cell cycle after 4 hr of treatment; assay type: functional, Homo sapiens; in short: as §1
SW480 [23] = assay: Percent inhibition of SW480 cell growth in S phase at 92 nm concentration in FACS cell cycle after 24 hr of treatment; assay type: functional, Homo sapiens; in short: as §1
SW480 [24] = assay: Percent inhibition of SW480 cell growth in sub G0 phase at 92 nm concentration in FACS cell cycle after 16 h of treatment; assay type: functional, Homo sapiens; in short: as §1
SW480 [25] = assay: Percent inhibition of SW480 cell growth in G0-G1 phase at 0 nm concentration in FACS cell cycle after 4 hr of treatment; assay type: functional, Homo sapiens; in short: as §1
SW480 [26] = assay: Percent inhibition of SW480 cell growth in S phase at 270 nm concentration in FACS cell cycle after 16 hr of treatment; assay type: functional, Homo sapiens; in short: as §1
SW480 [27] = assay: Percent inhibition of SW480 cell growth in sub G0 phase at 270 nm concentration in FACS cell cycle after 24 h of treatment; assay type: functional, Homo sapiens; in short: as §1
MDA-MB-435 = assay: In vitro inhibition of MDA MB 435 (human breast cancer) cell proliferation.; assay type: functional, cell-based; in short: as §2
SW480 [28] = assay: Percent inhibition of SW480 cell growth in G2-M phase at 92 nm concentration in FACS cell cycle after 16 hr of treatment; assay type: functional, Homo sapiens; in short: as §1
SW480 [29] = assay: Percent inhibition of SW480 cell growth in G2-M phase at 0 nm concentration in FACS cell cycle after 16 hr of treatment; assay type: functional, Homo sapiens; in short: as §1
[30] = Inhibition ratio of G2 and G1 phase cellular fractions of SW480 cells treated with compound at 270 nM concentration at 16 h; assay type: functional; in short: as §1
[31] = Inhibition ratio of G2 and G1 phase cellular fractions of SW480 cells treated with compound at 92 nM concentration at 4 h; assay type: functional; in short: as §1
SW480 [32] = assay: Percent inhibition of SW480 cell growth in G2-M phase at 0 nm concentration in FACS cell cycle after 24 hr of treatment; assay type: functional, Homo sapiens; in short: as §1
SW480 [33] = assay: Percent inhibition of SW480 cell growth in S phase at 0 nm concentration in FACS cell cycle after 24 hr of treatment; assay type: functional, Homo sapiens; in short: as §1
SW480 [34] = assay: Percent inhibition of SW480 cell growth in G2-M phase at 92 nm concentration in FACS cell cycle after 24 hr of treatment; assay type: functional, Homo sapiens; in short: as §1
SW480 [35] = assay: Percent inhibition of SW480 cell growth in S phase at 92 nm concentration in FACS cell cycle after 16 hr of treatment; assay type: functional, Homo sapiens; in short: as §1
SW480 [36] = assay: Percent inhibition of SW480 cell growth in sub G0 phase at 270 nm concentration in FACS cell cycle after 4 hr of treatment; assay type: functional, Homo sapiens; in short: as §1
[37] = Inhibition ratio of G2 and G1 phase cellular fractions of SW480 cells treated with compound at 0 nM concentration at 16 h; assay type: functional; in short: as §1
SW480 [38] = assay: Percent inhibition of SW480 cell growth in sub G0 phase at 270 nm concentration in FACS cell cycle after 16 hr of treatment; assay type: functional, Homo sapiens; in short: as §1
SW480 [39] = assay: Percent inhibition of SW480 cell growth in S phase at 0 nm concentration in FACS cell cycle after 4 h of treatment; assay type: functional, Homo sapiens; in short: as §1
[40] = target: Cyclin-dependent kinase 2/cyclin E (Homo sapiens, UniProt P24941); assay: In vitro inhibition of recombinant Cyclin Dependent Kinase-2/Cyclin E.; assay type: protein-complex assay
SW480 [41] = assay: Percent inhibition of SW480 cell growth in G2-M phase at 270 nm concentration in FACS cell cycle after 24 h of treatment; assay type: functional, Homo sapiens; in short: as §1
[42] = Inhibition ratio of G2 and G1 phase cellular fractions of SW480 cells treated with compound at 0 nM concentration at 24 h; assay type: functional; in short: as §1
[43] = Inhibition ratio of G2 and G1 phase cellular fractions of SW480 cells treated with compound at 0 nM concentration at 4 h; assay type: functional; in short: as §1
SW480 [44] = assay: Percent inhibition of SW480 cell growth in sub G0 phase at 0 nm concentration in FACS cell cycle after 16 hr of treatment; assay type: functional, Homo sapiens; in short: as §1
SW480 [45] = assay: Percent inhibition of SW480 cell growth in sub G0 phase at 92 nm concentration in FACS cell cycle after 4 hr of treatment; assay type: functional, Homo sapiens; in short: as §1
SW480 [46] = assay: Percent inhibition of SW480 cell growth in S phase at 270 nm concentration in FACS cell cycle after 4 hr of treatment; assay type: functional, Homo sapiens; in short: as §1
[47] = Inhibition ratio of G2 and G1 phase cellular fractions of SW480 cells treated with compound at 92 nM concentration at 24 h; assay type: functional; in short: as §1

COc1cc[nH]c1/C=C1\C(=O)Nc2ccc(F)c(C#CC3(O)CCNCC3)c21.Cl
SubG0 (SW480 [1]): 13.29% | S (SW480 [2]): 38.61% | G0/G1 (SW480 [3]): 50% | G0/G1 (SW480 [4]): 46.55% | G0/G1 (SW480 [5]): 52.41% | G0/G1 (SW480 [6]): 54.68% | IC50 (SW480 [7]): 92 nM | S (SW480 [8]): 14.54% | Ratio [9]: 1.94% | SubG0 (SW480 [10]): 11.85% | S (SW480 [11]): 29.14% | Ratio [12]: 1.95% | G0/G1 (SW480 [13]): 43.9% | G2/M (SW480 [14]): 18.36% | G0/G1 (SW480 [15]): 55.84% | G2/M (SW480 [16]): 21.8% | G0/G1 (SW480 [17]): 47.74% | SubG0 (SW480 [18]): 11.67% | G0/G1 (SW480 [19]): 52.49% | Ratio [20]: 1.96% | G2/M (SW480 [21]): 38.44% | G2/M (SW480 [22]): 18.42% | S (SW480 [23]): 30.15% | SubG0 (SW480 [24]): 13.52% | G0/G1 (SW480 [25]): 49.25% | S (SW480 [26]): 13.82% | SubG0 (SW480 [27]): 46.86% | IC50 (MDA-MB-435): 110 nM | G2/M (SW480 [28]): 15.72% | G2/M (SW480 [29]): 14.84% | Ratio [30]: 1.94% | Ratio [31]: 1.95% | G2/M (SW480 [32]): 14.89% | S (SW480 [33]): 32.7% | G2/M (SW480 [34]): 15.16% | S (SW480 [35]): 28.43% | SubG0 (SW480 [36]): 14.47% | Ratio [37]: 1.95% | SubG0 (SW480 [38]): 43.52% | S (SW480 [39]): 32.33% | IC50 [40]: 6 nM | G2/M (SW480 [41]): 35.45% | Ratio [42]: 1.95% | Ratio [43]: 1.94% | SubG0 (SW480 [44]): 11.29% | SubG0 (SW480 [45]): 11.17% | S (SW480 [46]): 34.26% | Ratio [47]: 1.96%
